{"source": "paper PMC11914484", "about": "(Scientific Reports, 2025)", "key": {"[1]": {"assay": "Plasma stability, rabbit plasma", "assay_type": "in vitro ADME", "method_in_brief": "(§1)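 K2-EDTA plasma from male animals of each species was incubated with the test compound (1 µM) at 37 °C for 0–4 h, with propantheline bromide (1 µM) as control. Intact compound remaining was measured by LC-MS to give the half-life.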"}, "[2]": {"assay": "Plasma stability, mini-pig plasma", "assay_type": "in vitro ADME", "method_in_brief": "as §1"}, "[3]": {"assay": "Plasma stability, dog plasma", "assay_type": "in vitro ADME", "method_in_brief": "as §1"}, "[4]": {"assay": "Plasma stability, rat plasma", "assay_type": "in vitro ADME", "method_in_brief": "as §1"}, "[5]": {"test_system": "plasma proteins", "assay": "Plasma protein binding by rapid equilibration dialysis", "assay_type": "in vitro ADME, rabbit", "method_in_brief": "(§2)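 Rapid equilibrium dialysis used K2-EDTA plasma from male animals of each species. The test compound (5 µM) was incubated for 2 h at 37 °C, with propranolol (1 µM) as control. Samples were analysed by LC-MS/MS, with response taken as the analyte-to-internal-standard peak area ratio. Unbound fraction = receiver-side response / donor-side response.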"}, "[6]": {"test_system": "plasma proteins", "assay": "Plasma protein binding by rapid equilibration dialysis", "assay_type": "in vitro ADME, rat", "method_in_brief": "as §2"}, "[7]": {"test_system": "plasma proteins", "assay": "Plasma protein binding by rapid equilibration dialysis", "assay_type": "in vitro ADME, mini-pig", "method_in_brief": "as §2"}, "[8]": {"test_system": "plasma proteins", "assay": "Plasma protein binding by rapid equilibration dialysis", "assay_type": "in vitro ADME, dog", "method_in_brief": "as §2"}, "[9]": {"assay": "Safety of AmyP53 in mice", "assay_type": "in vivo, mouse", "method_in_brief": "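C57BL/6 mice. Preliminary safety run in 5 young (4-month-old) mice: intranasal test compound, then 10 min later stereotaxic SNpc injection of test compound, then daily intranasal dosing for 7 days. Full study used 7 per group: saline, human α-synuclein protofibrils (50 µM in 0.9% NaCl, pre-incubated 37 °C for 3 days), or protofibrils plus test compound (100 µM). Injections were bilateral into the SNpc, 2.5 µL, under isoflurane. The co-treated group then received daily intranasal dosing for 35 days.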"}, "[10]": {"test_system": "male and female New Zealand White rabbits", "assay": "14-Day repeated tolerability/toxicity study, intranasal", "assay_type": "in vivo, rabbit", "conditions": "male and female rabbits, 0.1, 1 and 5 mg/kg BW/day, 14 days", "method_in_brief": "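GLP study run by a contract lab. Male and female New Zealand White rabbits were dosed intranasally with the test compound daily for 14 days at 0.1, 1.0 and 5.0 mg/kg body weight/day, followed by a 14-day recovery period, with toxicokinetics. Read-outs: local reaction, mortality, clinical signs, body weight, food consumption, clinical pathology, ophthalmoscopy, organ weight, haematology, coagulation, clinical chemistry and histopathology of a full tissue list.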"}, "[11]": {"test_system": "male and female Sprague Dawley rats", "assay": "28-Day repeated dose toxicity, intranasal", "assay_type": "in vivo, rat"}, "[12]": {"conditions": "cited from earlier work"}, "[13]": {"test_system": "female Wistar rats", "conditions": "initial studies; cited from earlier work"}, "[14]": {"test_system": "male and female Wistar rats", "assay": "Dose range finding, intranasal route", "assay_type": "in vivo, rat", "conditions": "GLP, 0.2, 1 and 5 mg/kg BW every two days during five days"}, "[15]": {"target": "rat plasma proteins", "assay": "rapid equilibration dialysis"}, "[16]": {"target": "mini-pig plasma proteins", "assay": "rapid equilibration dialysis"}, "[17]": {"target": "dog plasma proteins", "assay": "rapid equilibration dialysis"}, "[18]": {"target": "rabbit plasma proteins", "assay": "rapid equilibration dialysis"}, "[19]": {"conditions": "K2-EDTA plasma from male animals, 400 µL, 1 µM, 37 °C, 0–4 h, cold acetonitrile quench, LC-MS/MS"}, "[20]": {"conditions": "RED, K2-EDTA plasma from male animals, 2 h at 37 °C, AmyP53 5 µM, Propanolol 1 µM, LC-MS/MS"}, "[21]": {"conditions": "5 mice, intranasal, then SNpc injection of AmyP53, then 7 days daily intranasal"}, "[22]": {"conditions": "35-day treatment, SNpc co-injection then daily intranasal, n = 7 per group"}, "[23]": {"conditions": "rats, intranasal administration"}}, "note": "Ends that are not written are not given here.", "data": [{"molecule": "CC(C)[N+](C)(CCOC(=O)C1c2ccccc2Oc2ccccc21)C(C)C", "note": "[Propantheline, Propantheline bromide, reference compound]", "values": [{"measurement": "t1/2 in rabbit plasma", "setting": "[1]; [19]", "result": 0.283, "unit": "h"}, {"measurement": "t1/2 in mini-pig plasma", "setting": "[2]; [19]", "result": 2.98, "unit": "h"}, {"measurement": "t1/2 in dog plasma", "setting": "[3]; [19]", "result": 1.73, "unit": "h"}, {"measurement": "t1/2 in rat plasma", "setting": "[4]; [19]", "result": 3.78, "unit": "h"}]}, {"molecule": "CC(C)NCC(O)COc1cccc2ccccc12", "note": "(stereo not shown) [Propranolol, reference compound]", "values": [{"measurement": "bound to plasma protein %, rabbit plasma", "setting": "[5]; [20]", "result": "74.8 ±1.1", "unit": "%"}, {"measurement": "bound to plasma protein %, rat plasma", "setting": "[6]; [20]", "result": "89.8 ±0.1", "unit": "%"}, {"measurement": "bound to plasma protein %, mini-pig plasma", "setting": "[7]; [20]", "result": "85.2 ±0.9", "unit": "%"}, {"measurement": "bound to plasma protein %, dog plasma", "setting": "[8]; [20]", "result": "86.5 ±1.0", "unit": "%"}]}, {"molecule": "KEGVLYVGHHTK [AmyP53]", "values": [{"measurement": "body mass, preliminary safety assessment", "setting": "[9]; [21]", "result": "stable"}, {"measurement": "overall result of preliminary safety assessment", "setting": "[9]; [21]", "result": "safe"}, {"measurement": "effect on body weight of treated mice", "setting": "[9]; [22]", "result": "did not display any significant effect"}, {"measurement": "impact on overall behavior", "setting": "[9]; [22]", "result": "did not induce any negative impact"}, {"measurement": "toxicity / tolerability of repeated intranasal administration in rabbits", "setting": "[10]", "result": "no systemic or local toxicity"}, {"measurement": "half-life at 1 µM", "setting": "[1]; male, rabbit, K2-EDTA plasma", "result": 10, "unit": "h"}, {"measurement": "intranasal no-observed adverse effect level (NOAEL)", "setting": "[11]; male and female Sprague Dawley rats, GLP, every day for 28 days followed by 14 days of recovery", "result": 5, "unit": "mg/kg BW/day"}, {"measurement": "tolerability of repeated intranasal administration, 28 days", "setting": "[11]; male and female rats, 0.1, 1.0 and 5.0 mg/kg body weight/day, 28 days and 14 days of recovery", "result": "well tolerated"}, {"measurement": "half-life of AmyP53 in the brain", "setting": "[12]; approximate statement in discussion", "result": "about 1 h"}, {"measurement": "Cmax in brain tissue", "setting": "[12]; [23]", "result": 1766, "unit": "ng/mL"}, {"measurement": "T1/2 in brain tissue", "setting": "[12]; [23]", "result": 1.02, "unit": "h"}, {"measurement": "Tmax in brain tissue", "setting": "[12]; [23]", "result": 5, "unit": "min"}, {"measurement": "half-life at 1 µM", "setting": "[2]; male, pig, K2-EDTA plasma", "result": 6.07, "unit": "h"}, {"measurement": "fraction unbound at 2 h, 5 µM", "setting": "[5]; male, rabbit, K2-EDTA plasma", "result": 0.183}, {"measurement": "half-life at 1 µM", "setting": "[3]; male, dog, K2-EDTA plasma", "result": 1.38, "unit": "h"}, {"measurement": "maximal tolerated dose, one-week intranasal administration", "setting": "[13]", "result": "> 5", "unit": "mg/kg body weight"}, {"measurement": "maximal tolerated dose, one-week intravenous administration", "setting": "[13]", "result": "> 80", "unit": "mg/kg"}, {"measurement": "half-life at 1 µM", "setting": "[4]; male, rat, K2-EDTA plasma", "result": 13.1, "unit": "h"}, {"measurement": "fraction unbound at 2 h, 5 µM", "setting": "[6]; male, rat, K2-EDTA plasma", "result": 0.066}, {"measurement": "maximal intranasal dose without any signs of toxicity or dysfunction", "setting": "[14]", "result": "The maximal intranasal dose of AmyP53 without any signs of toxicity or dysfunction, is greater or equal to 5 mg/kg BW in both male and female Wistar rats."}, {"measurement": "fraction unbound at 2 h, 5 µM", "setting": "[7]; male, pig, K2-EDTA plasma", "result": 0.186}, {"measurement": "fraction unbound at 2 h, 5 µM", "setting": "[8]; male, dog, K2-EDTA plasma", "result": 0.154}]}, {"molecule": "KEGVLYVGHHTK", "note": "[AmyP53]", "values": [{"measurement": "bound to plasma protein %", "setting": "[15]", "result": 93.4, "unit": "%"}, {"measurement": "bound to plasma protein %", "setting": "[16]", "result": 81.4, "unit": "%"}, {"measurement": "bound to plasma protein %", "setting": "[17]", "result": 84.6, "unit": "%"}, {"measurement": "bound to plasma protein %", "setting": "[18]", "result": 81.7, "unit": "%"}]}]}
